Test results: ChEMBL document CHEMBL1122206, “Use of adenine nucleotide derivatives to assess the potential of exo-active-site-directed reagents as species- or isozyme-specific enzyme inactivators. 5. Interactions of adenosine 5'-triphosphate derivatives with rat pyruvate kinases, Escherichia coli thymidine kinase, and yeast and rat …” (1982)

Tests used:
[1] = target: T1, Hexokinase-2 (Rattus norvegicus) (UniProt P27881); experiment: Substrate activity against Rat hexokinase II as 1:1 Mg complex at 5.0 mM
T1 sequence (whole entry): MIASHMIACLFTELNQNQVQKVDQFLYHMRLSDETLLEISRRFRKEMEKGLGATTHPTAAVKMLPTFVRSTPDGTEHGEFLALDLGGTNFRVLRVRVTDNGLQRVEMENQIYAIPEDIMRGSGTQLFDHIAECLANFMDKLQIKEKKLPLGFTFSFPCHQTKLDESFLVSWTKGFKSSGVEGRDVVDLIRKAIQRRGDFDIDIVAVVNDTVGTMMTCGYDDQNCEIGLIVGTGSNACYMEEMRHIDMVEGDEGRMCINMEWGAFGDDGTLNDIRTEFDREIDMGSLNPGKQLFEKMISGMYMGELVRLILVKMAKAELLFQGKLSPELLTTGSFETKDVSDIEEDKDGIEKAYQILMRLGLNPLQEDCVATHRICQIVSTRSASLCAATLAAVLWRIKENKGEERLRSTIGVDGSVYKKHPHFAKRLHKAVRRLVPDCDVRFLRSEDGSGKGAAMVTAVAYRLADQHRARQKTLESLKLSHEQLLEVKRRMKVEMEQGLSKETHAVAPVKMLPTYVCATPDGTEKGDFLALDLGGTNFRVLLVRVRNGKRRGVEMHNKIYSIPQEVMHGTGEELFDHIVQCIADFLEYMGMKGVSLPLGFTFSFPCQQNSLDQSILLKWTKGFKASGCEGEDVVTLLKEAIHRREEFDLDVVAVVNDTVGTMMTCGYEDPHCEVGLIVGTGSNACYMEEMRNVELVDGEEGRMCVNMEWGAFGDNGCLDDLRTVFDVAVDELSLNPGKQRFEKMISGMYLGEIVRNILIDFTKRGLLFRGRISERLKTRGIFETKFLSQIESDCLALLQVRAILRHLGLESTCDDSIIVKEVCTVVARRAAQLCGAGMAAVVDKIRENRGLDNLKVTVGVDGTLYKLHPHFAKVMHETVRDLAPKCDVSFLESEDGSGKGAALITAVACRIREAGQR
In short: (§1)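 Hexokinase activity read at 22 °C as A340 change, coupled to glucose-6-phosphate dehydrogenase, in 0.05 M Tris-HCl pH 7.6 with 6.6 mM MgCl2, 10 mM α-D-glucose and 0.93 mM NADP. Donor was 5.0 mM MgATP derivative (1:1 Mg complex) in place of ATP. Yeast HK was isoelectric-focused. Rat HK I and III came from electrofocused liver extract, HK II from dialysed muscle extract.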

[2] = Tested for the velocity of 2.8 mM compound relative to that of 2.8 mM MgATP in the assay
In short: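 E. coli TK substrate test. 0.5 h after adding inhibitor, the mixture was diluted to 2.8 mM derivative in thymidine assay medium without ATP and with 1.42 mM MnCl2. Incubated 15 min at 37 °C, in the linear range. [14C]TMP formed was compared with that from 2.8 mM ATP under the same conditions.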

[3] = target: T1, Hexokinase-2 (Rattus norvegicus); experiment: Time dependent inhibition of hexokinase 2 activity after 6 h, at 5 mM compound
[4] = target: T2, Hexokinase-1 (Rattus norvegicus) (UniProt P05708); experiment: Substrate activity for rat hexokinase I as 1:1 Mg complex at 5.0 mM; in short: as §1
T2 sequence (whole entry): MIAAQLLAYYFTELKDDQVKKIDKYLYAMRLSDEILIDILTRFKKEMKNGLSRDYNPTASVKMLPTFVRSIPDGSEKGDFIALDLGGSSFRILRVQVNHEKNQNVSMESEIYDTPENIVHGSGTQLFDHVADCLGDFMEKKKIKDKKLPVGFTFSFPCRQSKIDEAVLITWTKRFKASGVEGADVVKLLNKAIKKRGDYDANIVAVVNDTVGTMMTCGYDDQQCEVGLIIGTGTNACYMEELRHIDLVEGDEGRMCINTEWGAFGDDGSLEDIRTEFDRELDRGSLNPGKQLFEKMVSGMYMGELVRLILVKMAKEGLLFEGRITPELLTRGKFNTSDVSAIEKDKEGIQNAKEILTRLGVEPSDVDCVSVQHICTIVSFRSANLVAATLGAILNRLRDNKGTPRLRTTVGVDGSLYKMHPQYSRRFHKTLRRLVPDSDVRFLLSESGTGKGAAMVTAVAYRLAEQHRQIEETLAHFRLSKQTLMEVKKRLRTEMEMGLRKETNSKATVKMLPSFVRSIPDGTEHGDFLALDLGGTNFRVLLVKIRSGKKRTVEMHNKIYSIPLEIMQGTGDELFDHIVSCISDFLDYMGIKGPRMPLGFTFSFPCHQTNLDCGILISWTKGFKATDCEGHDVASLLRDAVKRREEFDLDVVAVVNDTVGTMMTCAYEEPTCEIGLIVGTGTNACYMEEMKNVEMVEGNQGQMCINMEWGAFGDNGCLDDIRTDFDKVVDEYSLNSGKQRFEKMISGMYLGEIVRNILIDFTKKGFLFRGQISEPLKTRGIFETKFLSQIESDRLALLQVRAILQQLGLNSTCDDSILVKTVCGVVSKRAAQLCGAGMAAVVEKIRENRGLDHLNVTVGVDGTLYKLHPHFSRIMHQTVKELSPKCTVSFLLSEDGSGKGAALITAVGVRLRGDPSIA

Saccharomyces cerevisiae [5] = experiment: Substrate activity against yeast hexokinase as 1:1 Mg complexes at 5.0 mM; in short: as §1
[6] = target: Thymidine kinase (Escherichia coli) (UniProt P23331); experiment: Compound was tested for the lose of thymidine kinase activity after 6 hr, at 0 degrees celsius, with 10 mM ATP derivative. values were expressed in percent
Chain of Thymidine kinase (Escherichia coli) (P23331 whole entry, looked up): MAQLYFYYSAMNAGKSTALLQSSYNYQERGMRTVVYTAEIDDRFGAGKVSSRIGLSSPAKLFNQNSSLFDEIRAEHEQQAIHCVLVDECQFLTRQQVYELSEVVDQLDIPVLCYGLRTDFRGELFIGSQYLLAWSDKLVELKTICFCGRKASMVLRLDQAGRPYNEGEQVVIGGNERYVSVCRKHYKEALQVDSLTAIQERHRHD

[7] = target: T3, Hexokinase-3 (Rattus norvegicus) (UniProt P27926); experiment: Time dependent inhibition of Hexokinase type III activity after 6 h, at 22 degrees celsius, at 5 mM
T3 sequence (whole entry): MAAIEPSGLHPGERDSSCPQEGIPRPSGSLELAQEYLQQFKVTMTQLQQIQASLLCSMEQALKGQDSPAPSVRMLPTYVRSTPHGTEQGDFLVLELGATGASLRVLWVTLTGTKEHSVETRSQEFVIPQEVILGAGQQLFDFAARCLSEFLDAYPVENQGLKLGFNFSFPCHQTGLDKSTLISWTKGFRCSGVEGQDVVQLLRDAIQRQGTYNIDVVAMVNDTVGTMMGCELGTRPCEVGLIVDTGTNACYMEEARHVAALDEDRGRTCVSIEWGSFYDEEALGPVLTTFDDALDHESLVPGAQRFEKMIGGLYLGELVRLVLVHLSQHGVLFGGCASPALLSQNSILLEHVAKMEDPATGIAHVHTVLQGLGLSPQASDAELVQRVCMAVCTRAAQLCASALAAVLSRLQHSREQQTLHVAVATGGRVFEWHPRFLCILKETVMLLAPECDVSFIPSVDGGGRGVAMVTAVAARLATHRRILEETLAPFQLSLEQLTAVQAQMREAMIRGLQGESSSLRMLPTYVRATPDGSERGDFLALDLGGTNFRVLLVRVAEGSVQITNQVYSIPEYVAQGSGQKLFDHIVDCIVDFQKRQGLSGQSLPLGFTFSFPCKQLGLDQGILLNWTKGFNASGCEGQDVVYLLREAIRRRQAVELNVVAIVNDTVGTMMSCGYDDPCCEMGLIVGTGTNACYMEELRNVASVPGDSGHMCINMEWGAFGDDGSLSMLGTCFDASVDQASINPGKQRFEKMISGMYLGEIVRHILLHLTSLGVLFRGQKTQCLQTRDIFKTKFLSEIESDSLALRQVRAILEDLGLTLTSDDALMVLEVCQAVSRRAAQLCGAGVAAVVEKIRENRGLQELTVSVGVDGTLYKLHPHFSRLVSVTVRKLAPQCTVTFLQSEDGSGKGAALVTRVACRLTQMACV

[8] = target: Thymidine kinase (Escherichia coli) (UniProt P23331); experiment: Compound was tested for the initial inhibition of thymidine kinase by 1.4 mM compound in the presence of 5.7 mM ATP in Escherichia coli
[9] = target: T3, Hexokinase-3 (Rattus norvegicus); experiment: Substrate activity for rat hexokinase III as 1:1 Mg complex at 5.0 mM; in short: as §1
[10] = target: T2, Hexokinase-1 (Rattus norvegicus); experiment: Time dependent inhibition of Hexokinase type I activity after 6 h, at 22 degrees celsius, at 5 mM compound
Saccharomyces cerevisiae [11] = experiment: Time dependent inhibition of hexokinase activity after 6 hr, at 22 degrees celsius, with 5 mM ATP derivative in yeast.
[12] = target: Thymidine kinase (Escherichia coli) (UniProt P23331); experiment: Compound was tested for the loss of thymidine kinase activity from Escherichia coli after 6 hr at 0 degrees C at 10 mM

Compound	Relative velocity [1]	Velocity [2]	inhibition [3]	Relative velocity [4]	Relative velocity (Saccharomyces cerevisiae [5])	inhibition [6]	inhibition [7]	inhibition [8]	Relative velocity [9]	inhibition [10]	inhibition (Saccharomyces cerevisiae [11])	inhibition [12]
O=C(CI)NCCCCCCC(=O)NCCCCCCNc1ncnc2c1ncn2[C@@H]1O[C@H](COP(=O)(O)OP(=O)(O)OP(=O)(O)O)[C@@H](O)[C@H]1O	–	41%	0%	–	–	0%	–	12%	–	0%	0%	–
Nc1ncnc2c1nc(NCCCCCCCCNC(=O)CI)n2[C@@H]1O[C@H](COP(=O)(O)OP(=O)(O)OP(=O)(O)O)[C@@H](O)[C@H]1O	0.82	–	–	1.16	0.54	–	0%	–	1.81	–	–	0%
CC(=O)NCCCCCCCCNc1ncnc2c1ncn2[C@@H]1O[C@H](COP(=O)(O)OP(=O)(O)OP(=O)(O)O)[C@@H](O)[C@H]1O	0.6	–	–	1.12	–	–	0%	–	1.25	0%	0%	–
Nc1ncnc2c1nc(NCCCCNC(=O)CI)n2[C@@H]1O[C@H](COP(=O)(O)OP(=O)(O)OP(=O)(O)O)[C@@H](O)[C@H]1O	–	–	0%	–	–	–	0%	–	–	0%	–	–
O=C(CI)NCCCCCC(=O)NCCCCNc1ncnc2c1ncn2[C@@H]1O[C@H](COP(=O)(O)OP(=O)(O)OP(=O)(O)O)[C@@H](O)[C@H]1O	–	71%	–	–	–	0%	0%	–	–	0%	0%	–
O=C(CI)NCCC(=O)NCCCCCCNc1ncnc2c1ncn2[C@@H]1O[C@H](COP(=O)(O)OP(=O)(O)OP(=O)(O)O)[C@@H](O)[C@H]1O	–	53%	0%	–	–	0%	0%	1%	–	0%	0%	–

The next lines start with the values.

Relative velocity [1]	Velocity [2]	inhibition [3]	Relative velocity [4]	Relative velocity (Saccharomyces cerevisiae [5])	inhibition [6]	inhibition [7]	inhibition [8]	Relative velocity [9]	inhibition [10]	inhibition (Saccharomyces cerevisiae [11])	inhibition [12]	Compound
0.43	> 14%	0%	0.63	0.94	44%	0%	8%	1.02	0%	0%	–	CN(CCCN(C)C(=O)CCCNc1ncnc2c1ncn2[C@@H]1O[C@H](COP(=O)(O)OP(=O)(O)OP(=O)(O)O)[C@@H](O)[C@H]1O)C(=O)CCCNC(=O)CI
0.91	36%	0%	1.3	1	0%	0%	0%	2.02	0%	0%	–	O=C(CI)NCCCC(=O)NCCCCCCNc1ncnc2c1ncn2[C@@H]1O[C@H](COP(=O)(O)OP(=O)(O)OP(=O)(O)O)[C@@H](O)[C@H]1O
–	–	0%	–	–	–	0%	–	–	0%	0%	–	Nc1ncnc2c1nc(NCCCCCCNC(=O)CI)n2[C@@H]1O[C@H](COP(=O)(O)OP(=O)(O)OP(=O)(O)O)[C@@H](O)[C@H]1O
–	–	0%	–	–	–	0%	–	–	0%	–	–	Nc1ncnc2c1nc(NCCNC(=O)CI)n2[C@@H]1O[C@H](COP(=O)(O)OP(=O)(O)OP(=O)(O)O)[C@@H](O)[C@H]1O
–	55%	–	–	–	0%	–	1%	–	–	0%	–	CN(CCCCN(C)c1ncnc2c1ncn2[C@@H]1O[C@H](COP(=O)(O)OP(=O)(O)OP(=O)(O)O)[C@@H](O)[C@H]1O)C(=O)CCCCCCNC(=O)CI
–	41%	–	–	–	–	–	–	–	–	–	0%	CC(=O)NCCCCCC(=O)N(C)CCCCN(C)c1ncnc2c1ncn2[C@@H]1O[C@H](COP(=O)(O)OP(=O)(O)OP(=O)(O)O)[C@@H](O)[C@H]1O
0.35	> 33%	0%	0.88	1.2	60%	0%	0%	0.93	0%	0%	–	CN(CCCCN(C)c1ncnc2c1ncn2[C@@H]1O[C@H](COP(=O)(O)OP(=O)(O)OP(=O)(O)O)[C@@H](O)[C@H]1O)C(=O)CCCNC(=O)CI
–	49%	–	–	–	0%	–	5%	–	–	–	–	CN(CCCCCCN(C)c1ncnc2c1ncn2[C@@H]1O[C@H](COP(=O)(O)OP(=O)(O)OP(=O)(O)O)[C@@H](O)[C@H]1O)C(=O)CCCCCNC(=O)CI
